# Assay outcomes (PubChem BioAssay)
# SR-BI DiI inh: mouse SR-BI HDL lipid transfer inhibition; actives 0.96% (n = 320,000); Q61009; inhibition, % at 12.5 µM; ldlA[mSR-BI] CHO cells, DiI-HDL uptake fluorescence, 3 h; AID 488896;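 active = mean replicate inhibition of at least 70% and a set share of replicates each scoring 70 or more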;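 note: 0% = median of neutral control wells and 100% = median of positive control wells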
# MIN6 prolif: inducers of beta-cell replication in MIN6 cells. MIN6 cells proliferation, ATPlite luminescence, 48 h; cells starved in 0.2% serum; 100% = growth in 10% serum. proliferation, % at 10 µM. actives 0.29% (n = 330,000). AID 2380;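 active = compounds whose signal lies at least 3.5 SD above the mean of all wells on their plate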;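 note: 0% = DMSO-treated cells in low-serum medium and 100% = 10% serum control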
# SR-BI DiI-HDL act: SR-BI HDL lipid transfer activation; actives 0.096% (n = 320,000); CHO ldlA[mSR-BI] cells, DiI-HDL uptake fluorescence, 3 h; 100 = double the neutral-control signal; activation, % at 12.5 µM;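 active = mean replicate activation of at least 60% and every replicate at or above 60%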;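 note: 0% = median plate neutral-control signal and 100% = twice that signal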
#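 Material: SR-BI-overexpressing, LDLR-lacking CHO cells | Dosing: Single compound concentration, delivered by pin transfer | Probe or stimulus: Labelled HDL, 10 µg/mL | Signal: Bottom-read cell fluorescence after medium removal, ex 550/em 595 nm | Schedule: 3 h, 37 °C | Evaluation: HDL uptake via cellular fluorescence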
# Calb FLC: affects C. albicans growth with fluconazole; C. albicans CaCi-2 + fluconazole, Alamar Blue growth, 48 h; growth inhibition, % (no concentration beside the values); actives 0.57% (n = 300,000); AID 1979;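 active = growth inhibition above about 58% in most replicates, limit read from the data, passing the limit was not always enough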;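 note: all wells also contain fluconazole at 8 µg/ml as a sub-toxic cotreatment; 0% = median of DMSO wells and 100% = median of geldanamycin control wells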
# Insulin prom up: MIN6 insulin promoter up-regulation; MIN6 insulin promoter-GFP reporter, high-content imaging; hits give high values; actives 0.3% (n = 190,000); z-score at 5 µM;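 active = z-score above 3 at 5 µM with at least 500 cells counted in the well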
# HTR2A ag: activates the mouse 5-HT2A serotonin receptor; P35363; activation, % at 7.6 µM; actives 0.66% (n = 360,000); CHO-K1 mHTR2A beta-arrestin complementation, luminescence; percent of 30 µM serotonin response;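 active = activation above a run cutoff, the mean activation of all tested compounds plus 3 SD, cut at about 14% in these data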;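 note: 0% = plate median of compound wells and 100% = 30 µM serotonin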
# DiI quencher: counter-screen for SR-BI lipid transfer inhibitors: DiI fluorescence quenchers | shares compounds with SR-BI DiI inh | AC50, µM (titrated, usually from 35 µM), for inactives: at the top dose activity change, negative = quenching | actives 20% (n = 470) | cell-free DiI-HDL fluorescence quenching, 30 min;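 active = quenching, a falling signal, with AC50 below a set limit tied to the top valid dose, actives reach about 32 µM in these data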
# MOR ag counter: counter-screen for mouse HTR2A agonists: human mu opioid receptor agonists; shares compounds with HTR2A ag; U2OS OPRM1 beta-arrestin PathHunter, luminescence; DMSO 0%, DAMGO 9.3 µM 100%; activation, % at 9.3 µM; actives 5.3% (n = 2,300); AID 624380;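 active = mean activation above the mean of DMSO-only wells plus 3 SD, cut at about 0.5% in these data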
# Target sequence (P35372 whole entry, looked up): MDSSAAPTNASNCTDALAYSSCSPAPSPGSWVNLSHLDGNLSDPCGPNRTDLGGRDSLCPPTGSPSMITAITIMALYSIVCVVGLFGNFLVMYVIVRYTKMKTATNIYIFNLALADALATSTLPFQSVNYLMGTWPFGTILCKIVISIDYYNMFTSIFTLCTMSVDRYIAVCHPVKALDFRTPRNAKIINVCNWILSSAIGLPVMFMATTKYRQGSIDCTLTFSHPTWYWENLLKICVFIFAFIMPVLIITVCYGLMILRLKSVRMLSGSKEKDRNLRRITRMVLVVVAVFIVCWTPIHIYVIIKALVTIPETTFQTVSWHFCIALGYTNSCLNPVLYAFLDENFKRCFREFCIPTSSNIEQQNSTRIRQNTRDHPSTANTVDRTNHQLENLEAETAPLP
# m5-HT2A ag conf: mouse HTR2A agonism confirmed; shares compounds with HTR2A ag; CHO-K1 PathHunter beta-arrestin recruitment, luminescence; DMSO 0%, 30 µM serotonin 100%; activation, % at 7.6 µM; actives 19% (n = 2,300); AID 624381;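 active = mean activation across triplicates above the hit threshold derived in the original primary screen, cut at about 15% in these data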
# Starred values were filed as active, the others as inactive; · = no result shown. A selection: hits, their analogues and other compounds. The true share with any hit is near 2.4%.
SMILES,SR-BI DiI inh,MIN6 prolif,SR-BI DiI-HDL act,Calb FLC,Insulin prom up,HTR2A ag,MOR ag counter,m5-HT2A ag conf,others
O=C(NCc1cccnc1)c1cc(C2CCCCN2C(=O)c2ccccc2)on1 (stereo not given),·,·,·,·,·,3.2,·,·,
COc1ccc(Cc2c(C3CCCCC3)nc3c(Cl)cc(C(F)(F)F)cn23)c(C)c1,·,·,·,·,·,12.3,·,·,
C=C(C)COc1ccc(-c2nc(N)nc(C)c2-c2ccc(OC)cc2)c(O)c1,-7.8,-2.9,7.8,-1.9,-0.72,18.1*,0.2,2.0,
Cc1cc(OCC(=O)OCC(=O)NC2CCCC2)ccc1Cl,-11.2,0.3,11.2,·,·,-8.7,·,·,
COc1ccc(OC)c(CCNC(=O)c2ccc(NC3=NC4CS(=O)(=O)CC4S3)cc2)c1 (stereo not given),83.1*,-2.1,-83.1,-19.4,·,16.9*,0.3,0.2,DiI quencher=1.6%
Cc1nc2cc(Cl)c([N+](=O)[O-])cc2s1,-38.9,0.4,38.9,-5.3,-0.07,18.5*,-0.6,-0.7,
O=C(NCC1CCCO1)C(c1cccs1)N(Cc1cccs1)C(=O)Cn1nnc(-c2cccs2)n1 (stereo not given),0.4,1.4,-0.4,·,-0.61,-4.5,·,·,
Cc1ccc(CCNC(=O)C2CCN(C(=O)c3sccc3-n3cccc3)CC2)cc1,49.7,3.5,-49.7,-0.7,0.18,0.1,·,·,DiI quencher=-2.1%
Cc1ccc(CNC(=O)c2ccc(N3CCC4(CC3)CC(c3cccc(Br)c3)=NO4)c([N+](=O)[O-])c2)cc1,80.8*,2.5,-80.8,-6.3,·,14.4*,-0.6,-0.2,DiI quencher=-2.2%
CCOC(=O)N1CCN(C/C(C)=C/c2ccccc2)CC1,-16.6,-2.2,16.6,15.4,·,17.9*,-0.7,56.8*,
COc1ccccc1OCC(=O)Nc1cc(S(=O)(=O)N2CCOCC2)ccc1N1CCCCC1,-0.3,-0.7,0.3,·,·,-7.1,·,·,
COc1ccc(-c2ccc3c(c2)C2CC3CCN2C(=O)OCc2ccccc2)cc1 (stereo not given),-11.5,·,11.5,·,·,1.6,·,·,
COc1ccc2[nH]cc(CCNC(=O)C3CC(=O)N(c4ccc(Cl)cc4)C3)c2c1 (stereo not given),·,0.0,·,-4.9,·,15.7*,-0.6,3.0,
COc1ccc(N(C)C(=O)c2ccc(NC(=O)CCS(=O)(=O)c3cccs3)cc2)cc1,16.0,-4.1,-16.0,4.4,·,15.2*,-0.6,-1.4,
COc1nc2c(C)cccc2cc1-c1noc(-c2ccco2)n1,8.9,-0.5,-8.9,·,-0.05,0.1,·,·,
O=[N+]([O-])c1ccc(Oc2ccc(S(=O)(=O)N3CCOCC3)cc2)cc1,·,-1.5,·,1.4,·,-1.1,·,·,
COc1ccc(S(=O)(=O)N2CCC(C(=O)NN3CCCCC3)CC2)cc1OC,-8.6,-3.2,8.6,·,·,0.4,·,·,DiI quencher=-1.9%
O=C(CN1C(=O)/C(=C/c2ccc(Cl)cc2)SC1=S)NC1C=CS(=O)(=O)C1 (stereo not given),-6.2,-2.9,6.2,2.5,·,15.3*,-0.5,-1.0,
CC(=O)c1ccc(N2CCN(C(=O)c3cc(-c4cccnc4)nc4ccc(Br)cc34)CC2)cc1,9.5,-5.1,-9.5,-2.2,-1.05,-3.5,·,·,DiI quencher=-5.4%
CC(=O)c1ccc(OCC(O)CN2CCN(CCO)CC2)cc1 (stereo not given),-9.1,-2.1,9.1,2.7,-0.55,17.0*,-0.7,-3.0,
OCC1OC(n2ccc3c(NO)ncnc32)C(O)C1O (stereo not given),-13.3,·,13.3,·,·,18.0*,0.3,12.9,
CCc1cc[n+](C(C(=S)Nc2cccc(C)c2)=C([O-])c2ccc(C)c([N+](=O)[O-])c2)cc1,26.9,·,-26.9,·,·,14.6*,-0.9,-3.9,
COc1cn(-c2ccccc2)nc1C(=O)OCC(=O)Nc1ccc(C)c(C)c1,-18.6,-2.3,18.5,·,·,-2.0,·,·,
